Published values pooled from the literature.
Lines come from different studies, so protocols differ.
CASP7: Caspase-7 (CASP7, Homo sapiens, UniProt P55210)
glgA: glgA (Escherichia coli, UniProt P0A6U8)

| SMILES | target | test | test system | setting | quantity | result |
| --- | --- | --- | --- | --- | --- | --- |
| C#Cc1n[nH]c2c(-c3cn(C(C)c4ccccn4)c(=O)[nH]c3=O)cc(F)cc12 (stereo not shown) | Phosphatidylinositol 4,5-bisphosphate 3-kinase catalytic subunit gamma isoform (PIK3CG, Homo sapiens, UniProt P48736) | enzyme activity, inhibitor |  | 1 µM | inhibition | 14.7% |
| CN(C)C(=O)COC(=O)Cc1ccc(OC(=O)c2ccc(NC(=N)N)cc2)cc1 | CASP7 | enzyme activity, inhibitor |  | 10 µM | inhibition | 0% |
| Cc1nn(C)cc1-c1nc2c(N3CCN(Cc4ccc(Cl)cc4)CC3)c(Cl)cnc2[nH]1 | Dual specificity testis-specific protein kinase 1 (TESK1, Homo sapiens, UniProt Q15569) | binding, competition with immobilised ligand |  | 1 µM | remaining binding | 87% |
| CC(=O)N[C@@H](CC(=O)O)C(=O)N[C@@H](CC(N)=O)C(=O)N[C@@H](CC(C)C)C(=O)N[C@H](C=O)CC(=O)O | CASP7 | enzyme activity, inhibitor |  | 50 nM | inhibition | 43% |
| Nc1ncnc2c1ncn2[C@@H]1O[C@H](COP(=O)(O)OP(=O)(O)O[C@H]2O[C@H](CO)[C@@H](O)[C@H](O)[C@H]2O)[C@@H](O)[C@H]1O | glgA | enzyme activity, substrate |  |  | Km | 420 µM |
| O=C(Nc1cccnn1)N1CCN([C@@H]2CCOc3cc(C(F)(F)F)ccc32)CC1 | Alpha-2B adrenergic receptor (ADRA2B, Homo sapiens, UniProt P18089) | ligand displacement |  | 20 µM | inhibition | 45% |
| CCN(CC)CCCC[C@H](NC(=O)[C@H](CC(C)C)NC(=O)[C@H](C)NC(=O)[C@H](Cc1ccccc1)NC(=O)c1ccc(C(C)(C)C)cc1)C(=O)N[C@@H](CO)C(=O)OC | CREB-binding protein (CREBBP, Homo sapiens, UniProt Q92793) | thermal stability, DSF |  | 25 µM | ΔTm | 0.35 °C |
| N=C(N)c1ccc2cc(OC(=O)c3ccc(N=C(N)N)cc3)ccc2c1 | Ubiquitin carboxyl-terminal hydrolase isozyme L3 (UCHL3, Homo sapiens, UniProt P15374) | enzyme activity, inhibitor |  | 10 µM | inhibition | 6% |
| Nc1ncc(-c2nc(N3CCOCC3)nc(N3CCOCC3)n2)c(C(F)F)n1 | 5-hydroxytryptamine receptor 1B (Htr1b, Rattus norvegicus, UniProt P28564) | cell-free assay, radioligand |  | 10 µM | remaining signal | 115% |
| COc1ncccc1-c1cnn2ccc(N3CCN(C(=O)OC(C)C)CC3)nc12 | Mitogen-activated protein kinase kinase kinase 15 (MAP3K15, Homo sapiens, UniProt Q6ZN16) | binding, competition with immobilised ligand |  | 1 µM | remaining binding | 86% |
| OC[C@H]1NC[C@@H](O)[C@@H]1O | glgA | enzyme activity, inhibitor |  | 500 µM | activity vs control | 72% |
| CSCC[C@H](NC(=O)[C@@H](NC(=O)[C@@H](N)Cc1ccc(O)cc1)C(C)C)C(=O)NCC(=O)N[C@@H](Cc1c[nH]cn1)C(=O)O | Melanocyte-stimulating hormone receptor (Mc1r, Mus musculus, UniProt Q01727) | cAMP, agonist | HEK293 |  | Emax | 60% |
| C=CC(=O)N1CCC[C@@H](n2nc(-c3ccc(Oc4ccccc4)cc3)c3c(N)ncnc32)C1 | Dual specificity tyrosine-phosphorylation-regulated kinase 1B (DYRK1B, Homo sapiens, UniProt Q9Y463) | cell-free assay |  | 0.1 µM | remaining signal | 195% |
